Converted amounts (≈) assume the structure as drawn.
Columns and labels:
[1] = target: D(3) dopamine receptor (Homo sapiens, UniProt P35462); test: Inhibition of dopamine D3 receptor
[2] = target: T1, C-X-C chemokine receptor type 3 (Homo sapiens, UniProt P49682); test: Displacement of [125I]I-TAC from human CXCR3 expressed in CHO cells by scintillation proximity assay; type: cell-based
T1 sequence (P49682 whole entry): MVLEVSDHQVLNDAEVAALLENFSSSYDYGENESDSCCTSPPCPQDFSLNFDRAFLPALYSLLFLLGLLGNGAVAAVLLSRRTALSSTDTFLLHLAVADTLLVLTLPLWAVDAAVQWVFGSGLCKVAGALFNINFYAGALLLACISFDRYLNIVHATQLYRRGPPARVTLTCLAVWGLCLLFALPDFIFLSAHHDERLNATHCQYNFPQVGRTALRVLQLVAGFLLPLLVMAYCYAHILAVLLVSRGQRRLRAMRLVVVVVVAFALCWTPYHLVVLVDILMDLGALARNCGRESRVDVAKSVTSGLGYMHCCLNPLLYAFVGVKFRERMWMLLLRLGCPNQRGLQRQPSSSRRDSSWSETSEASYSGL
Summary of the method: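 Membranes came from CHO cells transfected with human CXCR3. Serial dilutions of inhibitor were incubated for 2 h at room temperature with 125I-labelled I-TAC (CXCL11), the membranes and WGA-coated PVT beads. Binding was read by scintillation proximity.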

[3] = target: 5-hydroxytryptamine receptor 6 (Homo sapiens, UniProt P50406); test: Inhibition of 5HT6 receptor
[4] = target: 5-hydroxytryptamine receptor 7 (Homo sapiens, UniProt P34969); test: Inhibition of 5HT7 receptor
[5] = target: 5-hydroxytryptamine receptor 2C (Homo sapiens, UniProt P28335); test: Inhibition of 5HT2C receptor
[6] = Inhibition of adrenergic alpha1 receptor
[7] = target: D(2) dopamine receptor (Homo sapiens, UniProt P14416); test: Inhibition of dopamine D2 receptor
[8] = target: D(4) dopamine receptor (Homo sapiens, UniProt P21917); test: Inhibition of dopamine D4.4 receptor
[9] = target: Beta-1 adrenergic receptor (Homo sapiens, UniProt P08588); test: Inhibition of adrenergic beta-1 receptor
[10] = target: 5-hydroxytryptamine receptor 2A (Homo sapiens, UniProt P28223); test: Inhibition of 5HT2A receptor
[11] = target: Alpha-2A adrenergic receptor (Homo sapiens, UniProt P08913); test: Inhibition of adrenergic alpha2A receptor
[12] = target: Alpha-2C adrenergic receptor (Homo sapiens, UniProt P18825); test: Inhibition of adrenergic Alpha-2C receptor
[13] = target: D(1A) dopamine receptor (Homo sapiens, UniProt P21728); test: Inhibition of dopamine D1 receptor
[14] = target: 5-hydroxytryptamine receptor 2B (Homo sapiens, UniProt P41595); test: Inhibition of 5HT2B receptor
[15] = target: T1, C-X-C chemokine receptor type 3; test: Antagonist activity at human CXCR3 expressed in L1.2 cells assessed as inhibition of I-TAC-induced Ca2+ mobilization by FLIPR assay; type: functional, cell-based
Summary of the method: (§1)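 CXCR3-transfected L1.2 mouse pre-B cells were loaded with Fluo-4 and washed. They were pre-incubated with inhibitor for 2 h at room temperature, then stimulated with I-TAC. The transient rise in intracellular Ca2+ was read on a FLIPR.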

[16] = target: Cytochrome P450 2C19 (Homo sapiens, UniProt P33261); test: Inhibition of CYP2C19; type: ADME
[17] = target: T2, C-X-C chemokine receptor type 3 (Mus musculus, UniProt O88410); test: Antagonist activity at mouse CXCR3 expressed in L1.2 cells assessed as inhibition of I-TAC-induced Ca2+ mobilization by FLIPR assay; type: functional, cell-based; summary of the method: as §1
[18] = target: Cytochrome P450 2C9 (Homo sapiens, UniProt P11712); test: Inhibition of CYP2C9; type: ADME
[19] = target: Cytochrome P450 2D6 (Homo sapiens, UniProt P10635); test: Inhibition of CYP2D6; type: ADME
[20] = target: Cytochrome P450 3A4 (Homo sapiens, UniProt P08684); test: Inhibition of CYP3A4; type: ADME
[21] = target: Cytochrome P450 1A2 (Homo sapiens, UniProt P05177); test: Inhibition of CYP1A2; type: ADME
[22] = Lipophilicity, log P of the compound; type: physicochemical; conditions: octanol/water
[23] = target: Voltage-gated inwardly rectifying potassium channel KCNH2 (Homo sapiens, UniProt Q12809); test: Inhibition of human ERG
[24] = target: 5-hydroxytryptamine receptor 1A (Homo sapiens, UniProt P08908); test: Inhibition of 5HT1A receptor
[25] = Fraction unbound in human; type: ADME, organism-based; conditions: in vivo
[26] = Solubility in pH 6.8 buffer; type: physicochemical
[27] = Fraction unbound in rat; type: ADME, organism-based; conditions: in vivo
[28] = target: T2, C-X-C chemokine receptor type 3; test: Displacement of [125I]I-TAC from mouse CXCR3 expressed in CHO cells by scintillation proximity assay; type: cell-based
[29] = Solubility in pH 1.0 buffer; type: physicochemical

D(2) dopamine receptor, sequence (P14416 whole entry): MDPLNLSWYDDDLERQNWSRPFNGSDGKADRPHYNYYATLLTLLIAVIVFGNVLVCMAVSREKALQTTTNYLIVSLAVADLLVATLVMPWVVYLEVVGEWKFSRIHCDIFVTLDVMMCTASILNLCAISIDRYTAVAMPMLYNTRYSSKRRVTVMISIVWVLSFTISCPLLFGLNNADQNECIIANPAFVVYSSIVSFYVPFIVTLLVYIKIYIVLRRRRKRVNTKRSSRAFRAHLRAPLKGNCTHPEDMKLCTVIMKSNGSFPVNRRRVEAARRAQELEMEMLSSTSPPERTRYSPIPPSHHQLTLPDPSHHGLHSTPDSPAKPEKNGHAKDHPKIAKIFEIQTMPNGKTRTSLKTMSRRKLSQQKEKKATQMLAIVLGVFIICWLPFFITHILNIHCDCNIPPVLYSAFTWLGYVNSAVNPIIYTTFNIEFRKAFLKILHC
Alpha-2C adrenergic receptor, sequence (P18825 whole entry): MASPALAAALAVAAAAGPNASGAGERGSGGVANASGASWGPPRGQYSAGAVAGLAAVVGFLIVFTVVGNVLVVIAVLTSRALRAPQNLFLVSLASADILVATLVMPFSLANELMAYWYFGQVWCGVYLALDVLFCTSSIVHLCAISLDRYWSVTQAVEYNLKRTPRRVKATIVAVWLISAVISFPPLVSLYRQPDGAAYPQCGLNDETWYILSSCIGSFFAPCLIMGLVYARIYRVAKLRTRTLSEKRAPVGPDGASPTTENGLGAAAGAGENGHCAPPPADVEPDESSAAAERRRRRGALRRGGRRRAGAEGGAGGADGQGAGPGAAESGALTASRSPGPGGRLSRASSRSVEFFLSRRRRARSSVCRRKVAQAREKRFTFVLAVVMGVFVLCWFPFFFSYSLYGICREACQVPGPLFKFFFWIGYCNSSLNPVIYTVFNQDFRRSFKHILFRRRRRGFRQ
5-hydroxytryptamine receptor 7, sequence (P34969 whole entry): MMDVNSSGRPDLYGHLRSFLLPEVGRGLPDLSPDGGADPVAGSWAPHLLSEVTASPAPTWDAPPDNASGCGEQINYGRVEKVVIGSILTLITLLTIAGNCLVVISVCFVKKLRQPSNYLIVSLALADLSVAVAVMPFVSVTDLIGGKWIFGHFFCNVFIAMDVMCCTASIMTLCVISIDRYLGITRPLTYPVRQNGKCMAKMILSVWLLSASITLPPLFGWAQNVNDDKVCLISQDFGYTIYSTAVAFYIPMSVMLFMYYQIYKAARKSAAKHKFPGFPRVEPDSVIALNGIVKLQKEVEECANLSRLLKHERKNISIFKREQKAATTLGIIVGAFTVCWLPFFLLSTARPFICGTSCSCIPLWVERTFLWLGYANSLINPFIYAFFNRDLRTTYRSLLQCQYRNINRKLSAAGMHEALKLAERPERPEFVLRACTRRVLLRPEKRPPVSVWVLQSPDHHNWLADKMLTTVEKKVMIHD
5-hydroxytryptamine receptor 2A, sequence (P28223 whole entry): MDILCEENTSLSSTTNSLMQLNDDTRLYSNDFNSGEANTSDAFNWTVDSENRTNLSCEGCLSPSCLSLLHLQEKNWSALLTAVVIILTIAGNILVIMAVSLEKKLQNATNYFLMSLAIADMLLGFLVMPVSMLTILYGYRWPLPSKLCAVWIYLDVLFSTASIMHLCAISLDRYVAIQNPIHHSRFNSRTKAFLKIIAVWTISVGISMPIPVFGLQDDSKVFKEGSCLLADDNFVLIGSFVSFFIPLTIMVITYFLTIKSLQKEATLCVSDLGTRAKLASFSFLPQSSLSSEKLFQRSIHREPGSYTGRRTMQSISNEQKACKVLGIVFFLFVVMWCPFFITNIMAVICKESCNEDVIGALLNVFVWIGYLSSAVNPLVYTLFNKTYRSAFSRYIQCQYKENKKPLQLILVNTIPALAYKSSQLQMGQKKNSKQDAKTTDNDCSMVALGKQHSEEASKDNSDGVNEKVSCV
D(1A) dopamine receptor, sequence (P21728 whole entry): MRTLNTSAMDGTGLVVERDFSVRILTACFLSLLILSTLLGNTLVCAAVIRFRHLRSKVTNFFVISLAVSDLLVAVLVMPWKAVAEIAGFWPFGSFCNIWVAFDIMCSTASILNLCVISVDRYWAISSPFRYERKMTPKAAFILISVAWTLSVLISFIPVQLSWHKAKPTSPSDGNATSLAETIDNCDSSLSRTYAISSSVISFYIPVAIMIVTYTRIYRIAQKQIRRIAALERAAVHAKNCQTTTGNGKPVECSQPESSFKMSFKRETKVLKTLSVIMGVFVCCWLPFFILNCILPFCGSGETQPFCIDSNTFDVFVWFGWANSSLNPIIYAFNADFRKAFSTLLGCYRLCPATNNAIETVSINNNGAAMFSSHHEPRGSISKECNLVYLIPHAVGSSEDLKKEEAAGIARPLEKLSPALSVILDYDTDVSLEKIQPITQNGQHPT
T2 sequence (O88410 whole entry): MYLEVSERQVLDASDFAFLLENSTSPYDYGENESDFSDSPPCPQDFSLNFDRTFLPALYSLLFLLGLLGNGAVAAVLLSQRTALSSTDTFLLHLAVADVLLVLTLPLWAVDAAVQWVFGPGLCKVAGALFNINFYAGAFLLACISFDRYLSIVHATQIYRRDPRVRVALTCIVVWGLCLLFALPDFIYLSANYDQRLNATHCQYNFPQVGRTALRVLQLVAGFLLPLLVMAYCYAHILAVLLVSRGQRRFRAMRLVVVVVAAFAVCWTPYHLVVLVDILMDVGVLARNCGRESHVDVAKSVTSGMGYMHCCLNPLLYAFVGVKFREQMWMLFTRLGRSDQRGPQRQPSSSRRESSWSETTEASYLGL
5-hydroxytryptamine receptor 2C, sequence (P28335 whole entry): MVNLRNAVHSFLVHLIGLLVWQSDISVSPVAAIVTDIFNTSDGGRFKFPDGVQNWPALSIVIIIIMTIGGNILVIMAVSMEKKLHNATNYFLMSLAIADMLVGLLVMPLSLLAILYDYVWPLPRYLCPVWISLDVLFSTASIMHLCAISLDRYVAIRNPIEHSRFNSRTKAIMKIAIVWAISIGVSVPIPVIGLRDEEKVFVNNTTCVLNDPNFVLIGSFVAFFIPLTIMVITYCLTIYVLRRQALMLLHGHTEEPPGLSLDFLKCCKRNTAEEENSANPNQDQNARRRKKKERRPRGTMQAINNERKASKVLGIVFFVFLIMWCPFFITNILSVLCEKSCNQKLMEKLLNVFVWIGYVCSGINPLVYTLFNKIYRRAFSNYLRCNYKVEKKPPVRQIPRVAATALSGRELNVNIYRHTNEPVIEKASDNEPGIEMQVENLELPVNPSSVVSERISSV
Alpha-2A adrenergic receptor, sequence (P08913 whole entry): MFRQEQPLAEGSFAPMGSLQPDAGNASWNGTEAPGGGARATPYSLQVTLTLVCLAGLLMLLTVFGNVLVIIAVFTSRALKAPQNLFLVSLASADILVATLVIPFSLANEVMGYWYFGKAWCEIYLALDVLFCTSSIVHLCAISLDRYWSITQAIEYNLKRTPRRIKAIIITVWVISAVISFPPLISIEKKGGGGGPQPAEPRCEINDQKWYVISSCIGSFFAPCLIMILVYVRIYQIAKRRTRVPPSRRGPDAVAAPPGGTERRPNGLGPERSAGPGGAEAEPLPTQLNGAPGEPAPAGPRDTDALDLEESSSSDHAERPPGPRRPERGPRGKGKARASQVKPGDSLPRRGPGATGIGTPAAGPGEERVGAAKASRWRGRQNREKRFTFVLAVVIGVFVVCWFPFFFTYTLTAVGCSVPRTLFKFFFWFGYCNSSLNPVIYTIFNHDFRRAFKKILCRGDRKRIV
D(4) dopamine receptor, sequence (P21917 whole entry): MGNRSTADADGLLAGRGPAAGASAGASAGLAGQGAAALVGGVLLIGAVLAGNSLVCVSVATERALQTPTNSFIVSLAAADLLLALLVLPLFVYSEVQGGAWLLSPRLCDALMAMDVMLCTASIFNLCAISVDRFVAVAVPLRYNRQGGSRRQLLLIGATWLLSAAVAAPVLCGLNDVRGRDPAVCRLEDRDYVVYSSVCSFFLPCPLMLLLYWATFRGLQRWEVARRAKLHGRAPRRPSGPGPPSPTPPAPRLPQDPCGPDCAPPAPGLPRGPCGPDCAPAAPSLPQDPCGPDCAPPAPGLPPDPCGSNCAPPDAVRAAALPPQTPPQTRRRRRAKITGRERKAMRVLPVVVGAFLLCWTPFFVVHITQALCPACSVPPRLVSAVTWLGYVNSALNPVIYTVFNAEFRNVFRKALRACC
5-hydroxytryptamine receptor 6, sequence (P50406 whole entry): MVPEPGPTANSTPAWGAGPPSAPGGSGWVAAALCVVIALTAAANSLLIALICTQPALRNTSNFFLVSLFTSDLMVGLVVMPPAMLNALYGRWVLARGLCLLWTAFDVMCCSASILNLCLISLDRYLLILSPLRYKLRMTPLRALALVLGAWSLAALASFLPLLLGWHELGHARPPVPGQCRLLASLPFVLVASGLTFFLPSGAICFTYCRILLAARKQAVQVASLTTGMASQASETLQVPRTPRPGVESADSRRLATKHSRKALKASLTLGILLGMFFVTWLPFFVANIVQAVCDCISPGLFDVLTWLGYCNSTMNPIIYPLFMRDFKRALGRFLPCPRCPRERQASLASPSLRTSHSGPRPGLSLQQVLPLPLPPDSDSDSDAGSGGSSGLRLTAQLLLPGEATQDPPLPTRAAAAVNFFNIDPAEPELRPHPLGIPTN
D(3) dopamine receptor, sequence (P35462 whole entry): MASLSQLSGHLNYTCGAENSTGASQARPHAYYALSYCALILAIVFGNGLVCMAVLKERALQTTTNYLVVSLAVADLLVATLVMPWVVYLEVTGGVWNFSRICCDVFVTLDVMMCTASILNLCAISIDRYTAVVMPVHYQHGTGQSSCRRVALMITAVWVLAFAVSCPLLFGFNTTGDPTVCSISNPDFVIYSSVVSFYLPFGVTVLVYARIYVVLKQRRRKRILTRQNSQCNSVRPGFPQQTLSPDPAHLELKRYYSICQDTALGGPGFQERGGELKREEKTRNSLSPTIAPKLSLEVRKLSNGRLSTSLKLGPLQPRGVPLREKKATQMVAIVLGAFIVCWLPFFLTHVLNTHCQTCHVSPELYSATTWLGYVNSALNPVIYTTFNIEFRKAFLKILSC

CCN(CC)C(=O)[C@@H]1C=C2c3cccc4[nH]cc(c34)C[C@H]2NC1
IC50 [1]: > 10000 nM
IC50 [2]: > 10000 nM
IC50 [3]: 16 nM
IC50 [4]: 143 nM
IC50 [5]: 1290 nM
IC50 [6]: > 10000 nM
IC50 [7]: > 10000 nM
IC50 [8]: > 10000 nM
IC50 [9]: > 10000 nM
IC50 [10]: 6 nM
IC50 [11]: > 10000 nM
IC50 [12]: > 10000 nM
IC50 [13]: > 10000 nM
IC50 [14]: 54 nM

CCN(CC)C(=O)[C@@H]1C=C2c3cccc4[nH]cc(c34)C[C@H]2N(C(=O)Nc2ccncc2)C1
IC50 [2]: 2000 nM
IC50 [15]: 6800 nM

CCN(CC)C(=O)[C@@H]1C=C2c3cccc4[nH]cc(c34)C[C@H]2N(C(=O)Nc2cccnc2)C1
IC50 [2]: 285 nM
IC50 [15]: 67 nM

CCN(CC)C(=O)[C@@H]1C=C2c3cccc4[nH]cc(c34)C[C@H]2N(C(=O)Oc2ccccc2)C1
IC50 [2]: 803 nM
IC50 [15]: 809 nM

CCN(CC)C(=O)[C@@H]1C=C2c3cccc4c3c(cn4C)C[C@H]2N(C(=O)Nc2ccccc2)C1
IC50 [2]: 220 nM
IC50 [15]: 60 nM

CCN(CC)C(=O)[C@@H]1C=C2c3cccc4[nH]cc(c34)C[C@H]2N(C(=O)NC2CCCCC2)C1
IC50 [2]: 179 nM
IC50 [15]: 78 nM

CCN(CC)C(=O)[C@@H]1C=C2c3cccc4c3c(cn4Cc3ccccc3)C[C@H]2N(C(=O)Nc2ccccc2)C1
IC50 [2]: 590 nM
IC50 [15]: 510 nM

CCN(CC)C(=O)[C@@H]1C=C2c3cccc4[nH]cc(c34)C[C@H]2N(C(=O)Nc2ccc(C)cc2)C1
IC50 [2]: 313 nM
IC50 [15]: 100 nM

CCN(CC)C(=O)[C@@H]1C=C2c3cccc4[nH]cc(c34)C[C@H]2N(C(=O)Nc2ccccn2)C1
IC50 [2]: 428 nM
IC50 [15]: 62 nM

CCN(CC)C(=O)[C@@H]1CC2c3cccc4[nH]cc(c34)C[C@H]2N(C(=O)Nc2ccccc2)C1 (some centres not stated)
IC50 [2]: 5300 nM
IC50 [15]: 1930 nM

CCN(CC)C[C@@H]1C=C2c3cccc4[nH]cc(c34)C[C@H]2N(C(=O)Nc2ccccc2)C1
IC50 [2]: > 10000 nM
IC50 [15]: > 10000 nM

CCN(CC)C(=O)[C@@H]1C=C2c3cccc4[nH]cc(c34)C[C@H]2N(C(=O)N(C)c2ccccc2)C1
IC50 [2]: > 10000 nM
IC50 [15]: > 10000 nM

CCN(CC)C(=O)[C@@H]1C=C2c3cccc4[nH]cc(c34)C[C@H]2N(C(=O)Nc2cc(OC)c(OC)c(OC)c2)C1
IC50 [2]: 3050 nM
IC50 [15]: 564 nM

CCN(CC)C(=O)[C@@H]1C=C2c3cccc4[nH]cc(c34)C[C@H]2N(C(=O)Nc2ccccc2C)C1
IC50 [2]: 146 nM
IC50 [15]: 28 nM

CCN(CC)C(=O)[C@@H]1C=C2c3cccc4[nH]cc(c34)C[C@H]2N(C(=O)Nc2cccc(C)c2)C1
IC50 [2]: 231 nM
IC50 [15]: 45 nM

CCN(CC)C(=O)[C@H]1C=C2c3cccc4[nH]cc(c34)C[C@H]2N(C(=O)Nc2ccccc2)C1
IC50 [2]: > 10000 nM

CCN(CC)C(=O)[C@@H]1C=C2c3cccc4[nH]cc(c34)C[C@H]2N(C(=O)Nc2ccccc2)C1
IC50 [16]: > 10000 nM
IC50 [1]: 660 nM
IC50 [17]: 30 nM
IC50 [18]: > 10000 nM
IC50 [2]: 54 nM
IC50 [3]: 9580 nM
IC50 [4]: > 10000 nM
IC50 [19]: > 10000 nM
IC50 [20]: > 10000 nM
IC50 [21]: > 10000 nM
IC50 [5]: > 10000 nM
logP [22]: 4.2
IC50 [23]: > 30000 nM
IC50 [24]: 3600 nM
IC50 [6]: 4030 nM
IC50 [7]: 1590 nM
IC50 [8]: 2650 nM
fraction unbound [25]: 0.01
solubility [26]: 5 µg/mL (≈ 11.7 µM)
IC50 [9]: 5760 nM
fraction unbound [27]: 0.02
IC50 [10]: 750 nM
IC50 [28]: 200 nM
IC50 [11]: 1930 nM
IC50 [15]: 18 nM
IC50 [12]: 215 nM
IC50 [13]: 4900 nM
IC50 [14]: 2470 nM
solubility [29]: 5 µg/mL (≈ 11.7 µM)

Source: ChEMBL document CHEMBL1154177, “Special ergolines are highly selective, potent antagonists of the chemokine receptor CXCR3: discovery, characterization and preliminary SAR of a promising lead” (Bioorg Med Chem Lett, 2009)
